According to paper PMC3273977 (International Journal of Nanomedicine, 2012):

What was measured:
HK-2 cells = experiment: In vitro cytotoxicity, sulforhodamine B assay; type: cell-based; conditions: Homo sapiens, HK-2, 24 h, read-out: IC50 cell viability
PDGFR-β = PDGFR-β (Mus musculus, UniProt P05622); experiment: Western blot of p-PDGFR-β in renal cortex, UUO model; type: in vivo; conditions: UUO mice 3 days; three daily ip injections 50 mg/kg sunitinib malate
How it was run: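 Male C57Bl/6J mice sacrificed after 3 days UUO; ip sunitinib malate 50 mg/kg, with 2nd/3rd doses at 24 and 48 h. Cortex homogenized in RIPA with protease/phosphatase inhibitors and EDTA. Blots blocked 1 h at room temperature in 5% milk/TBS-T. Probed overnight at 4°C with rabbit anti-p-PDGFR-β (Tyr740, 1:200) or β-actin (1:1000) in TBS-T/5% BSA.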

[1] = system: UUO-induced tubulointerstitial fibrosis; experiment: Overall antifibrotic effect in UUO-induced tubulointerstitial fibrosis; type: in vivo; conditions: UUO mice, daily 50 mg/kg sunitinib malate
How it was run: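 Male C57Bl/6J mice weighing 13–25 g had unilateral ureteral obstruction and were killed after 3 days. Sunitinib malate was given as three daily intraperitoneal injections of 50 mg/kg (94 μmol/kg), n = 7. Controls were normal mice and untreated UUO mice, n = 6 each. Kidneys were scored for collagen IV, vimentin and α-SMA immunostaining and p-PDGFR-β (Tyr740) Western blot. Data are mean ± SEM.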

[2] = system: α-SMA, collagen IV, and vimentin; experiment: Immunostaining of fibrotic markers in kidney sections, UUO model; type: in vivo; conditions: UUO mice 3 days; daily 50 mg/kg sunitinib malate ip
How it was run: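 Male C57Bl/6J mice, 3-day UUO; n=7 per treatment group, n=6 per control. Dosing: single iv test compound (40 mg/kg conjugate) or equimolar iv sunitinib malate (3.4 μmol/kg), or ip sunitinib malate 50 mg/kg with 2nd/3rd doses at 24 and 48 h. Sections 3 μm, peroxide/azide block pH 5.8; 15-min boil citrate pH 6.0 (collagen IV, vimentin) or Tris/EDTA pH 9.0 (α-SMA); primaries 1 h RT (1:400, 1:400, 1:200).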

P-glycoprotein (P-gp) = conditions: cited from earlier work
[3] = system: tyrosine kinases in HK-2 cells; experiment: Inhibition of tyrosine kinase phosphorylation after uptake in HK-2 cells; type: cell-based, human; conditions: 10 μM, 24 hours incubation of HK-2 cells, lysis, ATP stimulation, Western blot
How it was run: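 HK-2 cells were seeded at 1.5 × 10^4 per well, serum-starved overnight, then given 10 μM test compound or 0.1% (v/v) DMSO control for 24 h. Cells were PBS-washed and lysed with protease and phosphatase inhibitors, and protein was measured by BCA. Lysate was mixed with an equal volume of 10 μM ATP in Abl buffer (pH 7.5) and held 60 min at 37°C. 10 μg protein went to SDS-PAGE, anti-phosphotyrosine (PY20) blot and densitometry.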

[4] = Plasma pharmacokinetics after a single intravenous injection; type: in vivo, mice
How it was run: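 Male C57Bl/6J mice (n = 15) received one intravenous dose of sunitinib malate, 1.7 μmol/kg (0.9 mg/kg), equimolar to a 20 mg/kg lysozyme conjugate. Blood was taken by cheek puncture at 1 min and at sacrifice time points, then centrifuged. Plasma sunitinib was measured by LC-MS/MS against standards of 10 ng/mL–1 μg/mL. Values are % of dose, assuming plasma volume 0.05 mL/g. Parameters come from two-compartment curve fitting.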

ABCG2 = conditions: cited from earlier work
[5] = Renal accumulation pharmacokinetics after a single intravenous injection; type: in vivo, mice
How it was run: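 After one intravenous dose of sunitinib malate, 1.7 μmol/kg (0.9 mg/kg), to male C57Bl/6J mice, kidneys were collected at set times and frozen at −80°C. Kidneys were homogenised in 4% BSA to 0.1 g tissue/mL. Sunitinib was measured by LC-MS/MS against homogenate standards of 10–500 ng/mL, and renal levels are expressed as % of injected dose.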

[6] = system: collagen 1A2, PAI-1, fibronectin, and MCP-1; experiment: Renal mRNA expression of profibrotic genes; type: in vivo; conditions: UUO mice 3 days; three daily ip injections 50 mg/kg sunitinib malate
How it was run: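 Male C57Bl/6J mice, 3-day UUO; groups n=6–7; single iv test compound or sunitinib malate, or ip sunitinib malate 50 mg/kg with later doses at 24 and 48 h. TaqMan qRT-PCR on whole kidney and cortex. mRNA normalized to TBP and expressed relative to non-obstructed control mice (set at 1). Mean ± SEM; one-way ANOVA, P < 0.05.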

[7] = mice, single iv, equimolar 1.7 μmol/kg, kidneys
[8] = mice, single iv, equimolar 1.7 μmol/kg, kidneys, listed as sunitinib

PDGFR-β, sequence (P05622 32-1098): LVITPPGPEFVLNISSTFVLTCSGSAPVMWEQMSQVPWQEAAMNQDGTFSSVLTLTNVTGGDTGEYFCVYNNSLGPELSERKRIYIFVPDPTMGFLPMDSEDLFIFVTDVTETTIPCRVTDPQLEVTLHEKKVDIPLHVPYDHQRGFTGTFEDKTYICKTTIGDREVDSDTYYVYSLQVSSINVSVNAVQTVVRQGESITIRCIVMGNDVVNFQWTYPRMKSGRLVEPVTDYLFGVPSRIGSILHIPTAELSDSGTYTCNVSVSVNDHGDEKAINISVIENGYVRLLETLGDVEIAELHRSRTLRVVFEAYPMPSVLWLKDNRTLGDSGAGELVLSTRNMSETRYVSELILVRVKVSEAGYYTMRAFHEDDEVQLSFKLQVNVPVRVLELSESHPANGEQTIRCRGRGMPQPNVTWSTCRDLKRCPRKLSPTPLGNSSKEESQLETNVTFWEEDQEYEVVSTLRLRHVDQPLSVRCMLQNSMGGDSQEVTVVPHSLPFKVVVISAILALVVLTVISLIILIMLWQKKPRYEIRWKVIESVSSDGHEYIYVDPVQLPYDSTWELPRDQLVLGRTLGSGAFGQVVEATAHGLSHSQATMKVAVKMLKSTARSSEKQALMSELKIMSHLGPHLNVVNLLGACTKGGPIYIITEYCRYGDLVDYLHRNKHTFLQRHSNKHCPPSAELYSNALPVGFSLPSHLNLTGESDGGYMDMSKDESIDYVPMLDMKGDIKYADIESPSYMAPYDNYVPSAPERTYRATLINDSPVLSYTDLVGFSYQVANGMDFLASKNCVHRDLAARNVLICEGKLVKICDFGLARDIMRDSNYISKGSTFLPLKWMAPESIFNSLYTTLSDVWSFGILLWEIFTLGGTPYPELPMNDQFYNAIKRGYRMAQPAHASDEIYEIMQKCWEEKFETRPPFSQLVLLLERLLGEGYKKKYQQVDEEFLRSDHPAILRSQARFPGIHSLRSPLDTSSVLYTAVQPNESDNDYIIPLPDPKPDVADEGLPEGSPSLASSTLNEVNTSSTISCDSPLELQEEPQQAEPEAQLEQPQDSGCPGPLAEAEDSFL

In the case of CCN(CC)CCNC(=O)c1c(C)[nH]c(/C=C2\C(=O)Nc3ccc(F)cc32)c1C [Sunitinib, sunitinib], the IC50 (HK-2 cells) is reported as 12 µM, the “p-PDGFR-β levels in the renal cortex” value (PDGFR-β) is reported as “decreased p-PDGFR-β levels in the renal cortex” and the antifibrotic effect ([1]; listed as sunitinib) is reported as “reduction of some of the studied markers”. For the same molecule, the antifibrotic effect ([1]; listed as sunitinib malate) was “antifibrotic responses”, the “renal deposition of α-SMA, collagen IV, and vimentin” value [2] was “decreased the deposition of vimentin in the kidneys, although these differences were not significant” and the “substrate of efflux transporter P-gp” value (P-glycoprotein (P-gp)) was “substrate”. For the same molecule, the “inhibitory effect on phosphorylation of tyrosine kinases” value [3] was “strongly inhibited multiple kinases”, the half-life ([4]; C57Bl/6J, mouse, plasma, iv, 0.9 mg/kg) was 25 min and the “Peripheral distribution volume (V2)” value ([4]; mice, single iv, equimolar 1.7 μmol/kg, plasma) was 87 mL. For the same molecule, the “initial distribution volume (V1) relative to 17864-ULS-lysozyme” value ([4]; mice, single iv, equimolar dose) was “over 15 fold”, the “substrate of efflux transporter ABCG2” value (ABCG2) was “substrate” and the half-life ([5]; C57BI/6 J, mouse, kidneys, iv, 0.9 mg/kg) was 66 min. The “time to almost complete elimination from the kidneys” value ([5]; mice, after administration) was no more than 12 h, the “time to maximum renal levels” value ([5]; mice, single iv, equimolar 1.7 μmol/kg) was no more than 30 min and the “AUC0–∞” value [5, 7] was 9.4% dose*hours. The “Cmax (% of the dose)” value [5, 7] was 4.9%, the “AUC0–∞” value [5, 8] was 9.4 % dose*hours and the “Cmax (% of the dose)” value [5, 8] was 4.9%. For the same molecule, the “renal mRNA expression of collagen 1A2, PAI-1, fibronectin, MCP-1” value [6] was “significantly lower renal mRNA levels of collagen 1A2 and fibronectin”.
